Measured values from ChEMBL document CHEMBL4350958, “Rational Design of Short Peptide Variants by Using Kunitzin-RE, an Amphibian-Derived Bioactivity Peptide, for Acquired Potent Broad-Spectrum Antimicrobial and Improved Therapeutic Potential of Commensalism Coinfection of Pathogens” (J Med Chem, 2019).
Values after ≈ are worked out from the molar mass of the structure shown.

How the values were obtained:
Candida albicans [1] = assay: Antifungal activity against Candida albicans cgmcc2.2086 measured after 48 hrs in presence of KCl by broth microdilution method; assay type: functional
Pseudomonas aeruginosa [2] = assay: Bactericidal activity against Pseudomonas aeruginosa ATCC 27853 incubated for 24 hrs followed by replating on agar plate and measured after overnight incubation; assay type: functional; settings: for MBC: ATCC 27853, 24 h, read-out: MBC>99.9
Summary of the method: (§1)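 Mid-log bacteria diluted in MHB to (0.5–1) × 10^5 CFU/mL and mixed 1:1 with peptide serially diluted in 0.2% BSA. After 24 h at 37 °C, 50 μL of each mixture was plated on agar and incubated overnight. MBC taken as the lowest concentration killing >99.9% of cells. At least three independent experiments, each with three technical replicates.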

Candida albicans [3] = assay: Antifungal activity against Candida albicans cgmcc2.2086 measured after 48 hrs in presence of NaCl by broth microdilution method; assay type: functional
Escherichia coli [4] = assay: Antibacterial activity against Escherichia coli 078 measured after 24 hrs; assay type: functional
Summary of the method: (§2)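 Broth microdilution adapted from NCCLS. Mid-log bacteria were diluted in MHB to a final (0.5–1) × 10^5 CFU mL−1. Peptides were serially diluted in 0.2% BSA and mixed with an equal volume of cells. After 24 h at 37 °C, MIC was read at A492 as the lowest concentration inhibiting 95% of growth. At least three independent experiments, each with three technical replicates.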

Candida albicans [5] = assay: Antifungal activity against Candida albicans cgmcc2.2086 measured after 48 hrs in presence of CaCl by broth microdilution method; assay type: functional
Escherichia coli [6] = assay: Antibacterial activity against Escherichia coli ATCC 25922 measured after 18 to 24 hrs in presence of NH4Cl; assay type: functional
Staphylococcus aureus [7] = assay: Antibacterial activity against Staphylococcus aureus ATCC 25923 measured after 24 hrs; assay type: functional
Summary of the method: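 Broth microdilution modified from NCCLS. Mid-log bacteria at (0.5–1) × 10^5 CFU mL−1 in MHB, mixed with peptides serially diluted in 0.2% BSA. Incubated 24 h at 37 °C, read at A492. MIC taken as lowest concentration giving 95% growth inhibition. At least three independent experiments, each with three technical replicates.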

Candida albicans [8] = assay: Antifungal activity against Candida albicans cgmcc2.2086 measured after 48 hrs in presence of NH4Cl by broth microdilution method; assay type: functional
Escherichia coli [9] = assay: Antibacterial activity against Escherichia coli ATCC 25922 measured after 18 to 24 hrs in presence of KCl; assay type: functional
Staphylococcus aureus [10] = assay: Antibacterial activity against Staphylococcus aureus ATCC 29213 measured after 18 to 24 hrs in presence of ZnCl2; assay type: functional
Summary of the method: (§3)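 MIC broth microdilution (MHB, 0.2% BSA peptide diluent, A492, 95% inhibition) run in the presence of physiological salts at final concentrations of 6 μM NH4Cl or 8 μM ZnCl2. Three independent assays, each with three technical replicates.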

Staphylococcus aureus [11] = assay: Antibacterial activity against Staphylococcus aureus ATCC 29213 measured after 18 to 24 hrs in presence of FeCl3; assay type: functional
Pseudomonas aeruginosa [12] = assay: Antibacterial activity against Pseudomonas aeruginosa ATCC 27853 measured after 24 hrs; assay type: functional; summary of the method: as §2
Escherichia coli [13] = assay: Bactericidal activity against Escherichia coli 078 incubated for 24 hrs followed by replating on agar plate and measured after overnight incubation; assay type: functional; settings: for MBC: Escherichia coli, 078, 24 h, read-out: MBC>99.9
Summary of the method: (§4)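 After the 24 h, 37 °C MHB microdilution (0.5–1 × 10^5 CFU mL−1 inoculum, peptides diluted in 0.2% BSA), 50 μL from each well was plated on agar and incubated overnight. MBC was taken as the lowest concentration killing >99.9% of cells. Three or more independent experiments, each with triplicate technical replicates.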

Salmonella typhimurium = assay: Antibacterial activity against Salmonella typhimurium C7731 measured after 24 hrs; assay type: functional; summary of the method: as §2
Staphylococcus aureus [14] = assay: Antibacterial activity against Staphylococcus aureus ATCC 29213 measured after 18 to 24 hrs in presence of NH4Cl; assay type: functional; summary of the method: as §3
Escherichia coli [15] = assay: Bactericidal activity against Escherichia coli UB1005 incubated for 24 hrs followed by replating on agar plate and measured after overnight incubation; assay type: functional; settings: for MBC: UB1005, 24 h, read-out: MBC>99.9; summary of the method: as §1
Escherichia coli [16] = assay: Bactericidal activity against Escherichia coli ATCC 25922 incubated for 24 hrs followed by replating on agar plate and measured after overnight incubation; assay type: functional; settings: for MBC: ATCC 25922, 24 h, read-out: MBC>99.9; summary of the method: as §4
Candida albicans [17] = assay: Antifungal activity against Candida albicans cgmcc2.2086 measured after 48 hrs in presence of FeCl by broth microdilution method; assay type: functional
Escherichia coli [18] = assay: Antibacterial activity against Escherichia coli ATCC 25922 measured after 18 to 24 hrs in presence of ZnCl2; assay type: functional
Candida tropicalis = assay: Fungicidal activity against Candida tropicalis cgmcc2.1975 incubated for 48 hrs followed by replating on YM agar plate and measured after 48 hrs; assay type: functional
Summary of the method: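 Yeast diluted in MOPS-buffered RPMI 1640 to (0.5–1) × 10^3 CFU/mL (CLSI M27-A2, modified) and mixed 1:1 with peptide serially diluted in 0.2% BSA. After 48 h at 28 °C, 50 μL per well was plated on YM agar and incubated 48 h at 28 °C. MFC taken as the lowest concentration killing ≥99.9% of cells. Three or more independent experiments, triplicate wells.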

[19] = Therapeutic index, ratio of MHC10 for hemolytic activity in human RBC to MIC95 against Candida albicans cgmcc2.2086; assay type: toxicity; settings: human red blood cells (erythrocytes), read-out: TI
Summary of the method: (§5)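 Therapeutic index = MHC divided by MIC. MHC is the lowest concentration giving >10% lysis of human RBC (1 h, 37 °C, 1-128 µM, A576). MIC is 95% growth inhibition by broth microdilution: bacteria in MHB 24 h at 37 °C; Candida in MOPS-buffered RPMI 1640 at (0.5–1) × 10^3 CFU mL−1, 48 h at 28 °C.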

Erythrocyte = assay: Hemolytic activity in human RBC measured after 1 hr; assay type: ADME, cell-based
Summary of the method: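 Fresh healthy-donor human erythrocytes at ~1% (v/v) in PBS pH 7.4, mixed 1:1 with peptide (1–128 µM), 1 h at 37 °C. After centrifugation at 1000×g, supernatant hemoglobin read at 576 nm. Untreated cells set 0% and 0.1% Triton X-100 set 100%. MHC defined as the concentration giving >10% hemolysis. Three or more independent experiments, triplicates.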

[20] = Therapeutic index, ratio of MHC10 for hemolytic activity in human RBC to MIC95 against Candida parapsilosis cgmcc2.3989; assay type: toxicity; settings: human red blood cells (erythrocytes), read-out: TI; summary of the method: as §5
[21] = Conformational stability in pH 7.4 sodium phosphate buffer assessed as absorption spectra at minimum dichroic band at 35 uM by CD spectra analysis; assay type: physicochemical; settings: pH 7.4, 35 µM
Summary of the method: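 CD spectra from 190 to 250 nm of peptide at 35 μM in 10 mM PBS, 30 mM SDS micelles or 50% TFE, recorded in a 1.0-mm quartz cell. Ellipticity was converted to mean residue ellipticity. Three independent scans, each averaged over more than 3 runs.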

[22] = Salmonella enterica subsp. enterica serovar Typhimurium
[23] = Salmonella enterica, C7731, 24 h

Compound	MIC95 (Escherichia coli [6])	MIC95 (Escherichia coli [9])	MIC95 (Staphylococcus aureus [10])	MIC95 (Staphylococcus aureus [11])	MIC95 (Staphylococcus aureus [14])	MIC95 (Escherichia coli [18])	MIC95 (Candida albicans [1]; cgmcc2.2086, 48 h)	MIC95 (Candida albicans [3]; cgmcc2.2086, 48 h)	MIC95 (Escherichia coli [4]; Escherichia coli, 078, 24 h)	MIC95 (Candida albicans [5]; cgmcc2.2086, 48 h)	MIC95 (Staphylococcus aureus [7]; ATCC 25923, 24 h)	MIC95 (Candida albicans [8]; cgmcc2.2086, 48 h)	MIC95 (Pseudomonas aeruginosa [12]; ATCC 27853, 24 h)	MFC<=99.9 (Candida tropicalis)	MBC (Escherichia coli [13])	MIC95 (Salmonella typhimurium; [23])	selectivity ratio [19]	MBC (Escherichia coli [15])	MBC (Escherichia coli [16])	MIC95 (Candida albicans [17]; cgmcc2.2086, 48 h)	further results
GENTAMICIN	1 µM	1 µM	1 µM	1 µM	1 µM	1 µM	–	–	–	–	–	–	–	–	–	–	–	–	–	–	MIC95 (Candida albicans [1]): > 128 µM; MBC>99.9 (Pseudomonas aeruginosa [2]): 1 µM; MIC95 (Candida albicans [3]): > 128 µM; MIC95 (Escherichia coli [4]): 0.5 µM; MIC95 (Candida albicans [5]): > 128 µM; MIC95 (Staphylococcus aureus [7]): 1 µM; MIC95 (Candida albicans [8]): > 128 µM; MIC95 (Pseudomonas aeruginosa [12]): 1 µM; MBC>99.9 (Escherichia coli [13]): 0.5 µM; MIC95 (Salmonella typhimurium; [22]): 1 µM; MBC>99.9 (Escherichia coli [15]): 1 µM; MBC>99.9 (Escherichia coli [16]): 1 µM; MIC95 (Candida albicans [17]): > 128 µM
CC[C@H](C)[C@H](NC(=O)CN)C(=O)NCC(=O)N[C@@H](C)C(=O)N[C@H](C(=O)N[C@@H](CC(C)C)C(=O)N[C@@H](CCCCN)C(=O)N[C@H](C(=O)N[C@@H](CC(C)C)C(=O)N[C@H](C(=O)N[C@H](C(=O)NCC(=O)N[C@@H](CC(C)C)C(=O)N1CCC[C@H]1C(=O)N[C@@H](C)C(=O)N[C@@H](CC(C)C)C(=O)N[C@H](C(=O)N[C@@H](CO)C(=O)N[C@@H](Cc1c[nH]c2ccccc12)C(=O)N[C@H](C(=O)N[C@@H](CCCCN)C(=O)N[C@@H](CCCNC(=N)N)C(=O)N[C@@H](CCCCN)C(=O)N[C@@H](CCCNC(=N)N)C(=O)N[C@@H](CCC(N)=O)C(=O)N[C@@H](CCC(N)=O)C(N)=O)[C@@H](C)CC)[C@@H](C)CC)[C@@H](C)O)[C@@H](C)O)C(C)C)C(C)C [MELITTIN]	2 µM	2 µM	4 µM	4 µM	4 µM	2 µM	4 µM	8 µM	2 µM (≈ 5.69 µg/mL)	8 µM	8 µM (≈ 22.8 µg/mL)	4 µM	2 µM (≈ 5.69 µg/mL)	4 µM (≈ 11.4 µg/mL)	2 µM (≈ 5.69 µg/mL)	2 µM (≈ 5.69 µg/mL)	0.32	2 µM (≈ 5.69 µg/mL)	4 µM (≈ 11.4 µg/mL)	4 µM	MBC (Pseudomonas aeruginosa [2]): 4 µM (≈ 11.4 µg/mL); MHC10 (Erythrocyte): 1 µM; selectivity ratio [20]: 0.32
H-AARIILRTRFR-NH2	8 µM	32 µM	16 µM	16 µM	16 µM	8 µM	> 128 µM	> 128 µM	4 µM	> 128 µM	16 µM	> 128 µM	> 128 µM	64 µM	8 µM	16 µM	4	8 µM	16 µM	> 128 µM	Wavelength of minimum CD band [21]: 200 nm; MHC10 (Erythrocyte): > 128 µM; selectivity ratio [20]: 4
CC(C)(O/N=C(\C(=O)N[C@@H]1C(=O)N2C(C(=O)[O-])=C(C[n+]3ccccc3)CS[C@H]12)c1csc(N)n1)C(=O)O [CEFTAZIDIME]	2 µM	2 µM	16 µM	16 µM	16 µM	2 µM	> 128 µM	> 128 µM	0.5 µM (≈ 0.273 µg/mL)	> 128 µM	16 µM (≈ 8.75 µg/mL)	> 128 µM	2 µM (≈ 1.09 µg/mL)	–	0.5 µM (≈ 0.273 µg/mL)	1 µM (≈ 0.547 µg/mL)	–	2 µM (≈ 1.09 µg/mL)	2 µM (≈ 1.09 µg/mL)	> 128 µM	MBC (Pseudomonas aeruginosa [2]): 4 µM (≈ 2.19 µg/mL)
POLYMYXIN B	2 µM	2 µM	32 µM	32 µM	32 µM	2 µM	–	–	–	–	–	–	–	–	–	–	–	–	–	–	MIC95 (Candida albicans [1]): 32 µM; MBC>99.9 (Pseudomonas aeruginosa [2]): 4 µM; MIC95 (Candida albicans [3]): 128 µM; MIC95 (Escherichia coli [4]): 1 µM; MIC95 (Candida albicans [5]): > 128 µM; MIC95 (Staphylococcus aureus [7]): 64 µM; MIC95 (Candida albicans [8]): 32 µM; MIC95 (Pseudomonas aeruginosa [12]): 2 µM; MBC>99.9 (Escherichia coli [13]): 1 µM; MIC95 (Salmonella typhimurium; [22]): 2 µM; MBC>99.9 (Escherichia coli [15]): 2 µM; MBC>99.9 (Escherichia coli [16]): 4 µM; MIC95 (Candida albicans [17]): 32 µM
H-AARIILRFRFR-NH2	4 µM	16 µM	2 µM	4 µM	2 µM	4 µM	8 µM	32 µM	4 µM	64 µM	2 µM	4 µM	> 128 µM	4 µM	8 µM	4 µM	50.8	8 µM	8 µM	8 µM	Wavelength of minimum CD band [21]: 200 nm; MHC10 (Erythrocyte): > 128 µM; selectivity ratio [20]: 50.8
